# Source: PubChem
# In the library only some 3.5% were active in any assay of this set; here they are far more common.
# RGS4 pot – RGS4 potentiation or activation; HEK293 M3R/inducible RGS4, carbachol calcium flux Fluo4; hits give low values; B-score at 10 µM; 310,000 tested, 0.92% active;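 active means B-score of the integrated calcium signal more than 4 SD below the library mean, with starting fluorescence not abnormally high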;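 further: negative B-score means reduced calcium response which marks RGS4 activation or potentiation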
#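 Assay system: HEK293 FlpIn-TREx cells, stable M3R, doxycycline-inducible RGS4 / Probe or stimulus: carbachol, ECmax concentration / Times: overnight RGS4 induction, 30 min dye load 37 °C, 20 min compound RT / Signal: kinetic calcium fluorescence imaging with Fluo4-AM dye, 2 µM / Measure: Agonist-evoked peak-minus-minimum fluorescence over baseline, integrated ratio, B score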
# RGS4 inh – human RGS4 inhibition; HEK293 M3R/RGS4 inducible, Fluo-4 calcium flux; hits give high values; triggered by carbachol at its EC20; B-score at 10 µM; 310,000 tested, 0.45% active;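 active means B-score, a plate-corrected calcium signal, over three deviations above library mean, with baseline fluorescence within five deviations of library mean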;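 further: RGS4 expression induced by doxycycline in cells with stable M3 receptor; B-score is computed from the integrated fluorescence ratio over baseline after carbachol; higher B-score means a larger calcium signal and so more RGS4 inhibition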
# Target sequence (P49798 whole entry, looked up): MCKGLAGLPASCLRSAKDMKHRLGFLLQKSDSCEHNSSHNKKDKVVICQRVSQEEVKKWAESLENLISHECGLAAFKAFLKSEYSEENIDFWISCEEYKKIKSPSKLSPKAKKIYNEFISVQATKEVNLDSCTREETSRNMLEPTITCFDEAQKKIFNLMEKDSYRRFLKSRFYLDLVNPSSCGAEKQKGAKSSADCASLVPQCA
# MrgX1 antag – antagonists of human MrgX1 receptor; B-score at 10 µM; Q96LB2; AID 588676; 310,000 tested, 1.3% active; MRGX1-HEK293 calcium flux, Fluo-4, BAM8-22 antagonism; hits give low values;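 active means calcium-response B-score plate-corrected more than 3 library SD below zero, starting fluorescence within 5 deviations, no agonist response on first addition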;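 further: peak minus trough fluorescence over baseline after final BAM8-22 challenge near maximal dose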
# Target sequence (Q96LB2 whole entry, looked up): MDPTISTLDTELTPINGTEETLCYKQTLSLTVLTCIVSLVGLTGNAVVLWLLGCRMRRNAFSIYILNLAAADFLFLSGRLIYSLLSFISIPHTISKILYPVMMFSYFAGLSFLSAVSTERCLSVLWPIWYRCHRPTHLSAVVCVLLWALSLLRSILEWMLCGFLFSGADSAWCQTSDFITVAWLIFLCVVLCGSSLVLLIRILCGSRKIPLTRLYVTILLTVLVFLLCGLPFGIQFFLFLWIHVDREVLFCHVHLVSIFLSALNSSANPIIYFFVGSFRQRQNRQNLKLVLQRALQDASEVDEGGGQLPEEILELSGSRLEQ
# MrgX1 PAM – human MrgX1 positive allosteric modulation, primary screen; 310,000 tested, 0.63% active; MrgX1-HEK293, Fluo-4 calcium flux, FDSS; hits give high values; AID 588675; B-score at 10 µM;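 active means plate-corrected calcium response at least 3 library SD above typical, normal starting fluorescence, not activating the receptor alone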;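 further: compound read alongside a low EC10 to EC30 dose of BAM8-22 agonist; peak minus trough fluorescence over baseline measured at the second addition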
# MrgX1 agonist – agonists of human MrgX1 receptor; 310,000 tested, 0.44% active; B-score at 10 µM; MrgX1-HEK293 cells, Fluo-4 calcium fluorescence, agonist mode; hits give high values; Q96LB2;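 active means calcium response B-score plate-corrected fluorescence ratio at least 3 library SD, with starting fluorescence B-score inside 5 SD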
#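 Test system: Stable human MrgX1 HEK293 cell line | Schedule: Overnight plating before 1 h dye loading | Read-out basis: Baseline-normalised fluorescence change ratio, B-scored | Detection: Kinetic calcium dye fluorescence, Fluo-4 NW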
# MrgX1 antag conf – confirmation of human MrgX1 receptor antagonists | shares compounds with MrgX1 antag | MrgX1-HEK293, BAM8-22 calcium flux, Fluo-4; hits give low values | remaining BAM8-22 calcium response % of control (hits give low values), % at 10 µM | 2,300 tested, 19% active;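 active means remaining agonist calcium response no higher than 100% minus 3 SD of agonist-only control wells, with starting fluorescence near control levels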;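 further: agonist BAM8-22 given at a near maximal EC90 to ECmax level; peak minus minimum fluorescence divided by baseline after agonist addition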
# HEK293 Ca flux – counter-screen for MrgX1 antagonists: effect in parental HEK293 cells | shares compounds with MrgX1 antag | Fluo-4 calcium fluorescence, FDSS | fluorescence ratio F(max-min)/F0 at 10 µM | 4,000 tested, 2% active;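 active means duplicate-averaged calcium fluorescence ratio at least three times the standard deviation of buffer wells, a nonspecific response in parental cells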
# HEK293 Ca counter – counter-screen for MrgX1 allosteric activators: effect in parental HEK293 cells. shares compounds with MrgX1 antag. parental HEK293 calcium flux, Fluo-4 fluorescence ratio; hits give high values. fluorescence ratio F(max-min)/F0 at 10 µM. 4,000 tested, 0.4% active;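 active means calcium fluorescence ratio, averaged over duplicates, at least 3 SD of the buffer-well ratio, meaning a nonspecific response in receptor-free cells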;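 further: untransfected parental HEK293 lacking MrgX1 used as counterscreen for MrgX1 allosteric activators; fluorescence change taken during the second addition on a kinetic imager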
# HEK293 Ca cntr2 – counter-screen for MrgX1 activators: effect in parental HEK293 cells. fluorescence ratio F(max-min)/F0 at 10 µM. Fluo-4 calcium fluorescence (FDSS); hits give high values. 4,000 tested, 8.7% active. AID 624115. shares compounds with MrgX1 antag;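 active means calcium fluorescence ratio at least three times the spread of buffer wells, meaning a non-specific response in parental cells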
# Numbers without * were called inactive; i = inactive; . = no result shown.
SMILES,RGS4 pot,RGS4 inh,MrgX1 antag,MrgX1 PAM,MrgX1 agonist,MrgX1 antag conf,HEK293 Ca flux,HEK293 Ca counter,HEK293 Ca cntr2
CCC(CO)n1c(=S)[nH]c2cc(OC)c(OC)cc2c1=O (stereo unspecified),i,i,-4.6*,i,i,i,i,i,i
CCOC(=O)c1cccc(C(=O)Nc2nc3ccc(OC)cc3s2)n1,i,i,-5*,i,i,i,i,i,i
O=C(Nc1nc(-c2ccccc2)cs1)c1ccc(=O)[nH]c1,i,i,-4.8*,i,i,i,i,i,i
c1ccn2c(Cc3nnc4ccccn34)nnc2c1,i,i,-5.5*,i,i,i,i,i,i
O=C(NCCc1ccccc1)Nc1cccc(Cl)c1,i,i,-7*,i,i,i,i,i,i
Cc1ccccc1C(=O)Nc1ccnn1C1CCN(Cc2cnn(C)c2)CC1,i,i,i,i,i,.,.,.,.
CC(C)Nc1ncnc2c1cnn2-c1ccccc1,i,i,-4.9*,i,i,i,i,i,i
Cc1ccc(S(=O)(=O)NCCC(=O)N2CCCCCCC2)cc1C,i,i,-4.7*,i,i,i,i,i,i
CCC1(c2ccc(F)cc2)NC(=O)N(CC(=O)N2CC(=O)Nc3ccccc32)C1=O (stereo unspecified),i,i,i,i,i,.,.,.,.
O=S(=O)(NCCc1csc(-c2cccnc2)n1)c1ccc(Cl)s1,i,i,-4.9*,i,i,79%*,i,i,i
CCC(=O)Nc1ccc(NC(=O)c2ccc3c(c2)OCO3)cc1,i,i,i,i,i,.,.,.,.
COc1ccc(CCNc2nc(C)nc3c2nnn3Cc2ccccc2)cc1,i,i,i,i,i,.,.,.,.
CSc1nc(N2CCN(c3ccccc3)CC2)cc(N2CCN(c3ccccc3)CC2)n1,i,i,-5.5*,i,i,i,i,i,i
COC1OC(COC(=O)c2ccccc2)C(OC(=O)c2ccccc2)C1OC(=O)c1ccccc1 (stereo unspecified),i,i,-5.5*,i,i,i,i,i,i
Cc1ccccc1-n1c(=O)cc(N2CCCCCC2)[nH]c1=O,i,i,-6*,i,i,i,i,i,i
CCc1cccc(CC)c1-n1c(SCC(=O)N2CCc3ccccc3C2)nnc1-c1cccnc1,i,i,-7.8*,i,i,i,i,i,i
Cc1nn(C)cc1CNC(=O)c1cnn2c(C(F)F)cc(C3CC3)nc12,i,i,-4.7*,i,i,i,i,i,i
CN(C)CCOC(c1ccccc1)c1ccccc1 (tested in a mixture with another compound),i,i,i,i,i,.,.,.,.
Cc1nn(-c2ccccc2)c2nc(-c3ccncc3)cc(C(=O)NCc3ccco3)c12,i,i,-5.9*,i,i,i,i,i,i
CCCSc1cc(N2CCCC2)nc(-c2ccccc2)n1,i,i,-5.7*,i,i,i,i,i,i
CCOCCCn1c(C)nc2c[n+](CC(=O)c3ccc4ccccc4c3)cc(Br)c21,i,i,i,i,i,.,.,.,.
COc1ccc(/C(C)=N/NC(=O)c2ccncc2)cc1,i,i,i,i,i,.,.,.,.
CCN(CC(=O)NCCC1=CCCCC1)S(=O)(=O)c1ccccc1,i,i,i,i,i,.,.,.,.
O=C1N=C(N2CCOCC2)S/C1=C/c1cc2c(cc1[N+](=O)[O-])OCO2,i,i,i,i,i,.,.,.,.
Cc1cccc(N(CC(=O)NC2CCCCC2)C(=O)c2c(C)noc2C)c1,i,i,-6.5*,i,i,i,i,i,i
SMILES,RGS4 pot,RGS4 inh,MrgX1 antag,MrgX1 PAM,MrgX1 agonist,MrgX1 antag conf,HEK293 Ca flux,HEK293 Ca counter,HEK293 Ca cntr2
COCC(C)n1c(C)cc(C(=O)CSc2nc3ccccc3c(=O)[nH]2)c1C (stereo unspecified),i,i,-7.7*,i,i,i,i,i,i
CC(C)[C@H](NC(=O)c1cccc(CN(Cc2ccccc2)C(=O)/C=C/c2ccccc2)c1)C(=O)O,i,i,i,i,i,.,.,.,.
COc1ccc(C(=O)N/N=C(\C)CC(=O)NC2CCCCC2)c(OC)c1,i,i,i,i,i,.,.,.,.
COc1cccc(CNC(=O)CN2C(=O)CSc3ccc(S(=O)(=O)N4CCOCC4)cc32)c1,i,i,i,i,i,.,.,.,.
O=C(NCc1cccs1)c1ccccc1F,i,i,-6.2*,i,i,i,i,i,i
O=C(c1ccc2nc(Cc3ccccc3F)oc2c1)N1CC[C@H](O)C1,i,i,i,i,i,.,.,.,.
CCOC(=O)C1=C(CS(=O)(=O)c2ccc(C)cc2)NC(=O)NC1c1ccc(O)c(OC)c1 (stereo unspecified),i,i,i,i,i,.,.,.,.
C#CCSc1nc2sc3c(c2c(=O)n1C)CCC3,i,i,i,i,i,.,.,.,.
Cc1csc(NC(=O)c2ccc(Cn3nc(C)c(Br)c3C)o2)n1,i,i,-4.8*,i,i,74%*,i,i,i
O=C(Cc1nnc(NC(=O)c2cccc([N+](=O)[O-])c2)s1)NCc1ccccc1,i,i,i,i,i,.,.,.,.
Cc1cc(C(F)(F)F)c(C#N)c(SCC(=O)Nc2nc3ccccc3s2)n1,i,i,i,i,i,.,.,.,.
O=C(Nc1cc(S(=O)(=O)N2CCOCC2)ccc1N1CCOCC1)c1cnccn1,i,i,-4.8*,i,i,i,i,i,i
